The assay deals with K562. In words: In vitro antitumor activity against human chronic myeloid leukemia K562 cell line. In kind it is functional, cell-based. An outline of the steps:
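K562 cells grown in RPMI 1640 with 10% fetal calf serum and 2 mM glutamine at 37 °C, 5% CO2. Exposed to drug for 1 h at 37 °C in the dark, then centrifuged and washed. Seeded at 10⁴ cells/well, 8 wells per sample, and cultured 4 days. MTT read at 550 nm. IC50 is the dose giving 50% of control OD, mean of at least three experiments.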

Regarding `O=C(O)CCCCCCn1cc(N(CCCl)CCCl)c(=O)[nH]c1=O`, the IC50 is > 100 µM.
On to `O=C(O)CCCCCn1cc(N(CCCl)CCCl)c(=O)[nH]c1=O`, for which the 50% inhibitory concentration (IC50) was > 100 µM.
`O=C(O)CCCCn1cc(N(CCCl)CCCl)c(=O)[nH]c1=O`: the IC50 is > 100 µM.
In the case of `Cn1cc(NC(=O)c2cc(NC(=O)c3cc(NC=O)cn3C)cn2C)cc1C(=O)NCCC(=N)N`, the half-inhibitory concentration (IC50) is > 100 µM.
To `O=C(O)CCCn1cc(N(CCCl)CCCl)c(=O)[nH]c1=O` belongs > 100 µM.
Compound `Cn1cc(NC(=O)c2cc(NC(=O)c3cc(NC(=O)CCCCn4cc(N(CCCl)CCCl)c(=O)[nH]c4=O)cn3C)cn2C)cc1C(=O)NCCC(=N)N` showed an IC50 of 0.11 µM.
To `Cn1cc(NC(=O)c2cc(NC(=O)c3cc(NC(=O)Cn4cc(N(CCCl)CCCl)c(=O)[nH]c4=O)cn3C)cn2C)cc1C(=O)NCCC(=N)N` belongs 4.06 µM; to `Cn1cc(NC(=O)c2cc(NC(=O)c3cc(NC(=O)CCn4cc(N(CCCl)CCCl)c(=O)[nH]c4=O)cn3C)cn2C)cc1C(=O)NCCC(=N)N`, 2.54 µM.
With `Cn1cc(NC(=O)c2cc(NC(=O)c3cc(NC(=O)CCCn4cc(N(CCCl)CCCl)c(=O)[nH]c4=O)cn3C)cn2C)cc1C(=O)NCCC(=N)N`, 7.26 µM corresponded to half-maximal inhibition (IC50).
To `Cn1cc(NC(=O)c2cc(NC(=O)c3cc(NC(=O)CCCCCn4cc(N(CCCl)CCCl)c(=O)[nH]c4=O)cn3C)cn2C)cc1C(=O)NCCC(=N)N` belongs 0.14 µM.
The compound `Cn1cc(NC(=O)c2cc(NC(=O)c3cc(NC(=O)CCCCCCn4cc(N(CCCl)CCCl)c(=O)[nH]c4=O)cn3C)cn2C)cc1C(=O)NCCC(=N)N` had an IC50 of 0.07 µM.
`Oc1ncc(N(CCCl)CCCl)c(O)n1` [URACIL MUSTARD] registered a 50% inhibitory concentration (IC50) of 5.1 µM.

The values above are taken from ChEMBL document CHEMBL1135544, “Design, synthesis, and biological activity of hybrid compounds between uramustine and DNA minor groove binder distamycin A” (J Med Chem, 2002).
